Experimental data from ChEMBL document CHEMBL1255409, “In vitro activity of ceftaroline against 623 diverse strains of anaerobic bacteria” (2010).
In brackets after ≈: the same amount, converted by molar mass.

How the values were obtained:
Assay type in all cases: functional
Solobacterium moorei = assay: Antimicrobial activity against Solobacterium moorei under anaerobic conditions after 44 hrs by CLSI-M11-47 protocol based agar dilution method
Method in brief: (§1)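 Clinical isolates were stored at −70°C in 20% skim milk and identified phenotypically or by partial 16S rRNA sequencing. Each strain was subcultured twice from frozen stock. Cell paste from 48-h cultures was suspended in brucella broth to a 0.5 McFarland standard. About 10^5 CFU per spot were applied by Steers replicator to agar dilution plates prepared on the day of testing. Plates were incubated 44 h at 37°C in an anaerobic chamber. MIC was taken as the lowest concentration giving complete inhibition or marked reduction of growth versus the drug-free control.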

Clostridium subterminale = assay: Antimicrobial activity against Clostridium subterminale under anaerobic conditions after 44 hrs by CLSI-M11-47 protocol based agar dilution method
Method in brief: (§2)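 Reference agar dilution per CLSI M11-A7 with plates made on test day. Clinical isolates were stored at −70°C in 20% skim milk, subcultured twice, and 48-h cell paste was suspended in brucella broth to 0.5 McFarland. About 10^5 CFU/spot was applied with a Steers replicator. Plates were incubated 44 h at 37°C anaerobically. MIC was the lowest concentration giving complete inhibition or marked growth reduction versus the drug-free control.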

Clostridium tertium = assay: Antimicrobial activity against Clostridium tertium under anaerobic conditions after 44 hrs by CLSI-M11-47 protocol based agar dilution method; method in brief: as §2
[1] = system: Prevotella melaninogenica; assay: Antimicrobial activity against Prevotella melaninogenica under anaerobic conditions after 44 hrs by CLSI-M11-47 protocol based agar dilution method; method in brief: as §1
[2] = system: Clostridium celerecrescens; assay: Antimicrobial activity against Clostridium celerecrescens under anaerobic conditions after 44 hrs by CLSI-M11-47 protocol based agar dilution method; conditions: Lacrimispora celerecrescens; method in brief: as §2
Peptoniphilus lacrimalis = assay: Antimicrobial activity against Peptoniphilus lacrimalis under anaerobic conditions after 44 hrs by CLSI-M11-47 protocol based agar dilution method; method in brief: as §1
Prevotella buccae = assay: Antimicrobial activity against Prevotella buccae under anaerobic conditions after 44 hrs by CLSI-M11-47 protocol based agar dilution method; conditions: Segatella buccae; method in brief: as §1
Bacteroides caccae = assay: Antimicrobial activity against Bacteroides caccae under anaerobic conditions after 44 hrs by CLSI-M11-47 protocol based agar dilution method; method in brief: as §2
Prevotella corporis = assay: Antimicrobial activity against Prevotella corporis under anaerobic conditions after 44 hrs by CLSI-M11-47 protocol based agar dilution method; method in brief: as §1
Anaerococcus = assay: Antimicrobial activity against Anaerococcus sp. under anaerobic conditions after 44 hrs by CLSI-M11-47 protocol based agar dilution method; method in brief: as §2
[3] = system: Bacteroides thetaiotaomicron; assay: Antimicrobial activity against Bacteroides thetaiotaomicron under anaerobic conditions after 44 hrs by CLSI-M11-47 protocol based agar dilution method; method in brief: as §2
Anaerococcus murdochii = assay: Antimicrobial activity against Anaerococcus murdochii under anaerobic conditions after 44 hrs by CLSI-M11-47 protocol based agar dilution method; method in brief: as §2
Prevotella bergensis = assay: Antimicrobial activity against Prevotella bergensis under anaerobic conditions after 44 hrs by CLSI-M11-47 protocol based agar dilution method; conditions: Hallella bergensis; method in brief: as §1
Anaerococcus octavius = assay: Antimicrobial activity against Anaerococcus octavius under anaerobic conditions after 44 hrs by CLSI-M11-47 protocol based agar dilution method; method in brief: as §2
Prevotella nanceiensis = assay: Antimicrobial activity against Prevotella nanceiensis under anaerobic conditions after 44 hrs by CLSI-M11-47 protocol based agar dilution method; conditions: Hoylesella nanceiensis; method in brief: as §1
Eubacterium cylindroides = assay: Antimicrobial activity against Eubacterium cylindroides under anaerobic conditions after 44 hrs by CLSI-M11-47 protocol based agar dilution method; conditions: Faecalitalea cylindroides; method in brief: as §2
Lacticaseibacillus casei = assay: Antimicrobial activity against Lactobacillus casei under anaerobic conditions after 44 hrs by CLSI-M11-47 protocol based agar dilution method; method in brief: as §1
[4] = system: Parabacteroides distasonis; assay: Antimicrobial activity against Bacteroides distasonis under anaerobic conditions after 44 hrs by CLSI-M11-47 protocol based agar dilution method; method in brief: as §2
Bacteroides fragilis = assay: Antimicrobial activity against Bacteroides fragilis under anaerobic conditions after 44 hrs by CLSI-M11-47 protocol based agar dilution method; method in brief: as §2
Parabacteroides merdae = assay: Antimicrobial activity against Bacteroides merdae under anaerobic conditions after 44 hrs by CLSI-M11-47 protocol based agar dilution method; method in brief: as §2
Porphyromonas somerae = assay: Antimicrobial activity against Porphyromonas somerae under anaerobic conditions after 44 hrs by CLSI-M11-47 protocol based agar dilution method; method in brief: as §1
[5] = system: Paraclostridium bifermentans; assay: Antimicrobial activity against Clostridium bifermentans under anaerobic conditions after 44 hrs by CLSI-M11-47 protocol based agar dilution method; method in brief: as §2
Clostridium baratii = assay: Antimicrobial activity against Clostridium baratii under anaerobic conditions after 44 hrs by CLSI-M11-47 protocol based agar dilution method
[6] = system: Paeniclostridium sordellii; assay: Antimicrobial activity against Clostridium sordellii under anaerobic conditions after 44 hrs by CLSI-M11-47 protocol based agar dilution method; conditions: Paraclostridium sordellii; method in brief: as §2
Anaerococcus vaginalis = assay: Antimicrobial activity against Anaerococcus vaginalis under anaerobic conditions after 44 hrs by CLSI-M11-47 protocol based agar dilution method; method in brief: as §2
Actinomyces turicensis = assay: Antimicrobial activity against Actinomyces turicensis under anaerobic conditions after 44 hrs by CLSI-M11-47 protocol based agar dilution method; conditions: Schaalia turicensis; method in brief: as §2
Clostridium butyricum = assay: Antimicrobial activity against Clostridium butyricum under anaerobic conditions after 44 hrs by CLSI-M11-47 protocol based agar dilution method
Bacteroides uniformis = assay: Antimicrobial activity against Bacteroides uniformis under anaerobic conditions after 44 hrs by CLSI-M11-47 protocol based agar dilution method; method in brief: as §2
Clostridium citroniae = assay: Antimicrobial activity against Clostridium citroniae under anaerobic conditions after 44 hrs by CLSI-M11-47 protocol based agar dilution method; conditions: Enterocloster citroniae; method in brief: as §2
Prevotella bivia = assay: Antimicrobial activity against Prevotella bivia under anaerobic conditions after 44 hrs by CLSI-M11-47 protocol based agar dilution method; method in brief: as §1
Hoylesella loescheii = assay: Antimicrobial activity against Prevotella loescheii under anaerobic conditions after 44 hrs by CLSI-M11-47 protocol based agar dilution method; method in brief: as §1
Clostridium symbiosum = assay: Antimicrobial activity against Clostridium symbiosum under anaerobic conditions after 44 hrs by CLSI-M11-47 protocol based agar dilution method; method in brief: as §2

## CCC[C@@H]1C[C@@H](C(=O)N[C@@H]([C@H]2O[C@H](SC)[C@H](O)[C@@H](O)[C@H]2O)[C@H](C)Cl)N(C)C1 [CLINDAMYCIN]
Solobacterium moorei
  MIC50: 0.06 µg/mL (≈ 0.141 µM)
  MIC90: 2 µg/mL (≈ 4.71 µM)
Clostridium subterminale
  MIC50: 2 µg/mL (≈ 4.71 µM)
  MIC90: 128 µg/mL (≈ 301 µM)
Clostridium tertium
  MIC50: 2 µg/mL (≈ 4.71 µM)
  MIC90: 128 µg/mL (≈ 301 µM)
[1]
  MIC50: ≤ 0.03 µg/mL
  MIC90: > 128 µg/mL
[2]
  MIC50: 2 µg/mL (≈ 4.71 µM)
  MIC90: 128 µg/mL (≈ 301 µM)
Peptoniphilus lacrimalis
  MIC50: 0.125 µg/mL (≈ 0.294 µM)
  MIC90: 64 µg/mL (≈ 151 µM)
Prevotella buccae
  MIC50: ≤ 0.03 µg/mL
  MIC90: > 128 µg/mL
Bacteroides caccae
  MIC50: 4 µg/mL (≈ 9.41 µM)
  MIC90: > 128 µg/mL
Prevotella corporis
  MIC50: ≤ 0.03 µg/mL
  MIC90: 128 µg/mL (≈ 301 µM)
Anaerococcus
  MIC50: 0.125 µg/mL (≈ 0.294 µM)
  MIC90: 64 µg/mL (≈ 151 µM)
[3]
  MIC50: 4 µg/mL (≈ 9.41 µM)
  MIC90: 128 µg/mL (≈ 301 µM)
Anaerococcus murdochii
  MIC50: 0.125 µg/mL (≈ 0.294 µM)
  MIC90: 64 µg/mL (≈ 151 µM)
Prevotella bergensis
  MIC50: ≤ 0.03 µg/mL
  MIC90: 128 µg/mL (≈ 301 µM)
Anaerococcus octavius
  MIC50: 0.125 µg/mL (≈ 0.294 µM)
  MIC90: 64 µg/mL (≈ 151 µM)
Prevotella nanceiensis
  MIC50: ≤ 0.03 µg/mL
  MIC90: 128 µg/mL (≈ 301 µM)
Eubacterium cylindroides
  MIC50: 0.06 µg/mL (≈ 0.141 µM)
  MIC90: 2 µg/mL (≈ 4.71 µM)
Lacticaseibacillus casei
  MIC50: 1 µg/mL (≈ 2.35 µM)
  MIC90: 2 µg/mL (≈ 4.71 µM)
[4]
  MIC50: 4 µg/mL (≈ 9.41 µM)
  MIC90: > 128 µg/mL
Bacteroides fragilis
  MIC50: 1 µg/mL (≈ 2.35 µM)
  MIC90: 128 µg/mL (≈ 301 µM)
Parabacteroides merdae
  MIC50: 4 µg/mL (≈ 9.41 µM)
  MIC90: > 128 µg/mL
Porphyromonas somerae
  MIC50: ≤ 0.03 µg/mL
  MIC90: > 128 µg/mL
[5]
  MIC50: 2 µg/mL (≈ 4.71 µM)
  MIC90: 128 µg/mL (≈ 301 µM)
Clostridium baratii
  MIC50: 2 µg/mL (≈ 4.71 µM)
  MIC90: 128 µg/mL (≈ 301 µM)
[6]
  MIC50: 2 µg/mL (≈ 4.71 µM)
  MIC90: 128 µg/mL (≈ 301 µM)
Anaerococcus vaginalis
  MIC50: 0.125 µg/mL (≈ 0.294 µM)
  MIC90: 64 µg/mL (≈ 151 µM)
Actinomyces turicensis
  MIC50: 0.06 µg/mL (≈ 0.141 µM)
  MIC90: 128 µg/mL (≈ 301 µM)
Clostridium butyricum
  MIC50: 2 µg/mL (≈ 4.71 µM)
  MIC90: 128 µg/mL (≈ 301 µM)
Bacteroides uniformis
  MIC50: 4 µg/mL (≈ 9.41 µM)
  MIC90: > 128 µg/mL
Clostridium citroniae
  MIC50: 0.5 µg/mL (≈ 1.18 µM)
  MIC90: 2 µg/mL (≈ 4.71 µM)
Prevotella bivia
  MIC50: ≤ 0.03 µg/mL
  MIC90: > 128 µg/mL
Hoylesella loescheii
  MIC50: ≤ 0.03 µg/mL
  MIC90: 128 µg/mL (≈ 301 µM)
Clostridium symbiosum
  MIC50: 2 µg/mL (≈ 4.71 µM)
  MIC90: 128 µg/mL (≈ 301 µM)
